In brackets after ≈: the same amount, converted by molar mass. Several values for one entry are separate records, joined by “and”; a condition that tells them apart may be missing. Identical values can stand only once.
Key:
VIM-1 and IMP-1 = conditions: cited from earlier work
NDM-1 and VIM-2 = conditions: cited from earlier work
NDM-1 = NDM-1 (Klebsiella pneumoniae, UniProt C7C422); experiment: MBL inhibition, nitrocefin absorbance assay, NDM-1; format: biochemical
Method in brief: (§1)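 Absorbance inhibition assay for purified metallo-β-lactamases from a seven-enzyme panel. Nitrocefin served as substrate; enzyme hydrolysis of its β-lactam ring shifts the absorption spectrum, which is monitored by absorbance. IC50 was determined for the test compound.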

IMP-1 = IMP-1 (Serratia marcescens, UniProt P52699); experiment: MBL inhibition, nitrocefin absorbance assay, IMP-1; format: biochemical
Method in brief: as §1

K. pneumoniae R3934 = experiment: Time-kill kinetics of carbapenem combinations; format: cell-based; conditions: carbapenem alone (meropenem 8 μg mL^−1, doripenem 2 μg mL^−1)
Method in brief: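 K. pneumoniae R3934 (NDM-1) was exposed to meropenem (4 or 8 μg mL−1) or doripenem (0.5 or 1 μg mL−1) with the test compound at 32 μg mL−1. Controls were untreated cultures and carbapenem alone (meropenem 8, doripenem 2 μg mL−1). Viable counts (Log CFU mL−1) were taken at 2, 4, 6 and 24 h; <50 CFU mL−1 was flagged.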

[1] = system: clinical isolates of NDM producing K. pneumoniae and E. coli; experiment: Checkerboard assay, summary over NDM-producing isolates; format: cell-based; conditions: for fold decrease in the MIC value: with 16 μg mL^−1 VanNHdipi (7 μM); for fold reduction of the MIC value: with 32 μg mL^−1 VanNHdipi (14 μM), all strains
Method in brief: (§2)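 Carbapenem (meropenem or doripenem) MICs were determined in μg mL−1 against NDM-producing K. pneumoniae and E. coli isolates. Each was tested alone and in the presence of fixed test compound at 16 μg mL−1 (7 μM) or 32 μg mL−1 (14 μM). Fold change is the MIC with compound relative to carbapenem alone.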

[2] = system: K. pneumoniae R3934 (NDM-1); experiment: MIC / checkerboard assay, K. pneumoniae R3934; format: cell-based; conditions: carbapenem alone
Method in brief: as §2

[3] = system: K. pneumoniae EN5136 (NDM-1, OXA-1, SHV); experiment: MIC / checkerboard assay, K. pneumoniae EN5136; format: cell-based; conditions: carbapenem alone
Method in brief: as §2

[4] = system: K. pneumoniae BAA2146 (NDM-1); experiment: MIC / checkerboard assay, K. pneumoniae BAA2146; format: cell-based; conditions: carbapenem alone
Method in brief: as §2

[5] = system: E. coli EN5141 (NDM-1, OXA-1); experiment: MIC / checkerboard assay, E. coli EN5141; format: cell-based; conditions: carbapenem alone
Method in brief: as §2

MRSA [6] = experiment: Antagonization assay with N,N'-diacetyl-L-Lys-D-Ala-D-Ala; format: cell-based, S. aureus; conditions: Staphylococcus aureus, read-out: MIC in the presence of KAA
Method in brief: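 Test compound or vancomycin was pre-incubated with N,N'-diacetyl-L-Lys-D-Ala-D-Ala (KAA) before being added to the MRSA suspension for MIC determination. MIC in the presence of KAA was compared with that without KAA.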

MRSA [7] = experiment: Time-kill kinetics against exponential phase MRSA; format: cell-based, S. aureus; conditions: at MIC (vancomycin: same across concentrations)
Method in brief: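 Exponential-phase MRSA was exposed to the test compound or vancomycin at the MIC and higher multiples. Viable counts (Log CFU mL−1) were followed over time up to 24 h.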

[8] = system: GFP-MinD in B. subtilis 1981; experiment: GFP-MinD localization; format: cell-based, Bacillus subtilis; conditions: at PEC (vancomycin 0.4 μM, VanNHdipi 0.16 μM)
[9] = system: MRSA, methicillin-resistant S. aureus (ATCC 33591); experiment: MIC determination; format: cell-based; conditions: Staphylococcus aureus, ATCC33591|MRSA
B. subtilis = experiment: MIC determination against B. subtilis; format: cell-based; conditions: Bacillus subtilis
B. subtilis 168 [10] = experiment: Physiologically effective concentration; format: cell-based, Bacillus subtilis
Method in brief: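 B. subtilis 168 was grown to mid-log phase (OD500 0.35) and then given different concentrations of the test compound or vancomycin. The acute effect on growth was followed by optical density. The PEC is the concentration at which growth continues at a reduced rate, expressed as a multiple of the MIC.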

[11] = system: vancomycin-resistant strains (VRSA and VRE); experiment: MIC across the panel of vancomycin-resistant strains; format: cell-based, Staphylococci and Enterococci; conditions: Staphylococcus aureus
B. subtilis 168 [12] = experiment: Cell wall biosynthesis inhibition assay; format: cell-based, Bacillus subtilis; conditions: at PEC (vancomycin 0.4 μM, VanNHdipi 0.16 μM)
[13] = D-Ala-D-Lac versus D-Ala-D-Ala; cited from earlier work
[14] = system: B. subtilis 168 newly synthesized cytosolic proteins; experiment: 2D gel-based proteome analysis with [35S]-methionine pulse labeling; format: cell-based, Bacillus subtilis; conditions: 10 min
Method in brief: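 B. subtilis 168 cultures grown to OD500 0.35 were exposed for 10 min to the test compound or vancomycin at the physiologically effective concentration. Newly synthesised cytosolic proteins were pulse-labelled with [35S]-methionine, separated by 2D gel electrophoresis and compared with untreated cells by false-colour overlay (treated red, control green). Proteins were identified by LC-MS; regulation factor is the treated/control ratio.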

MRSA ATCC 33591 biofilms = experiment: Activity against mature biofilms of MRSA; format: cell-based, S. aureus; conditions: 20 μM, 24 h

Sequence of NDM-1 (C7C422 29-270, looked up): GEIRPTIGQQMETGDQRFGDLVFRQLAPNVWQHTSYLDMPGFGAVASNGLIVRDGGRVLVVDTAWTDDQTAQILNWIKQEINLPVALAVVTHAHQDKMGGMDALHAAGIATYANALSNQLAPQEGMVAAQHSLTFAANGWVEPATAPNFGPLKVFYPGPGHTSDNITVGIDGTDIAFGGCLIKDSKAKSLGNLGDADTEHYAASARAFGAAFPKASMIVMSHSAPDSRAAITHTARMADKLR
Sequence of IMP-1 (P52699 19-246, looked up, species assumed): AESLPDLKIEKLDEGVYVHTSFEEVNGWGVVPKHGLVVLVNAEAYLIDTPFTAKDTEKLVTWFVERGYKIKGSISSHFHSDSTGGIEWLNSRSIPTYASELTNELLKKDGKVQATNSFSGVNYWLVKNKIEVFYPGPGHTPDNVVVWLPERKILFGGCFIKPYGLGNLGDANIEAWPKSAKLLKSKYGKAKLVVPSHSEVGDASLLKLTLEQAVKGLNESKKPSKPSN

## O=C(O)c1ncsc1NS(=O)(=O)c1cccnc1 [ANT431]
VIM-1 and IMP-1
  fold less active than against NDM-1 and VIM-2: at least 20 fold
NDM-1 and VIM-2
  inhibitory activity: sub-micromolar

## c1ccc(CNCc2ccccn2)nc1 [BPYA, bis(pyridin-2-ylmethyl)amine]
NDM-1
  IC50: 1200 nM
IMP-1
  IC50: > 40000 nM

## C[C@@H](O)[C@H]1C(=O)N2C(C(=O)O)=C(S[C@@H]3CN[C@H](CNS(N)(=O)=O)C3)[C@H](C)[C@H]12 [Doripenem]
K. pneumoniae R3934
  growth inhibition: no growth inhibition
[1]
  MIC: 0.06 to 4 µg/mL
  fold reduction of the MIC value: 16–32 fold
[1]; NDM producing K. pneumoniae and E. coli
  fold decrease in the MIC value: 4-16 fold
[2]
  MIC of carbapenem: 16 µg/mL
[3]
  MIC of carbapenem: 8 µg/mL
[4]
  MIC of carbapenem: 16 µg/mL
[5]
  MIC of carbapenem: 8 µg/mL

## C[C@@H](O)[C@H]1C(=O)N2C(C(=O)O)=C(S[C@@H]3CN[C@H](C(=O)N(C)C)C3)[C@H](C)[C@H]12 [Meropenem]
K. pneumoniae R3934
  growth inhibition: did not show any growth inhibition
[1]
  MIC: 0.06 to 4 µg/mL
  fold reduction of the MIC value: 16–32 fold
[1]; NDM-1 expressing K. pneumoniae strains
  fold decrease in the MIC value: 2-8 fold
[2]
  MIC of carbapenem: 64 µg/mL
[3]
  MIC of carbapenem: 8 µg/mL
[4]
  MIC of carbapenem: 8 µg/mL
[5]
  MIC of carbapenem: 2 µg/mL

## CN[C@H](CC(C)C)C(=O)N[C@H]1C(=O)N[C@@H](CC(N)=O)C(=O)N[C@H]2C(=O)N[C@H]3C(=O)N[C@H](C(=O)N[C@H](C(=O)O)c4cc(O)cc(O)c4-c4cc3ccc4O)[C@H](O)c3ccc(c(Cl)c3)Oc3cc2cc(c3O[C@@H]2O[C@H](CO)[C@@H](O)[C@H](O)[C@H]2O[C@H]2C[C@](C)(N)[C@H](O)[C@H](C)O2)Oc2ccc(cc2Cl)[C@H]1O [Vancomycin]
MRSA [6]
  MIC: > 30 µM
MRSA [7]
  time to complete eradication: 24 h
[8]
  MinD delocalization: did not elicit any MinD protein delocalization
[9]
  MIC: 0.6 µM (≈ 0.87 µg/mL)
B. subtilis
  MIC: 0.2 µM (≈ 0.29 µg/mL)
B. subtilis 168 [10]; added at OD500 0.35
  PEC as multiple of MIC: 2 × MIC
B. subtilis 168 [10]; added at OD500 0.35 (mid-log phase)
  physiologically effective concentration (PEC), growth retardation: 0.4 μM
[11]
  MIC: > 346 µM and > 512 µg/mL
B. subtilis 168 [12]
  inhibition of cell wall biosynthesis (bubbles on cell surface): Bubble-like formations were observed
[13]
  fold reduction in binding affinity: 1000 fold
[14]; at PEC (vancomycin 0.4 μM, VanNHdipi 0.16 μM)
  Regulation factor (treated/control), CysC: 2.3 ± 0.1
[14]; at PEC
  Regulation factor (treated/control), GsaB: 2.8 ± 0.4
  Regulation factor (treated/control), Hom: 5.0 ± 3.8
  Regulation factor (treated/control), LysA: 2.7 ± 0.3
  Regulation factor (treated/control), MtnE: 2.4 ± 0.3
  Regulation factor (treated/control), MurF: 4.1 ± 1.6
  Regulation factor (treated/control), NfrA: 3.3 ± 0.2
  Regulation factor (treated/control), RpsB: 2.7 ± 0.3
  Regulation factor (treated/control), SdhA: 3.3 ± 1
  Regulation factor (treated/control), ThiG: 2.5 ± 0.1
  Regulation factor (treated/control), Udk: 3.1 ± 0.5
  Regulation factor (treated/control), YceC: 3.7 ± 0.9
  Regulation factor (treated/control), YoxD: 2.9 ± 0.1
  Regulation factor (treated/control), YpuA: 4.4 ± 0.3
  Regulation factor (treated/control), YqiG: 5.2 ± 1.3
  Regulation factor (treated/control), YtrB: 4.8 ± 0.5
  Regulation factor (treated/control), YtrE.2: 18.2 ± 8.98
MRSA ATCC 33591 biofilms
  reduction in cell viability within the biofilms: minimal activity
